ChEMBL document CHEMBL2157976, “Design, synthesis and biological activities of sorafenib derivatives as antitumor agents” (Bioorg Med Chem Lett, 2012)
Active and inactive are the calls of the source. The calls are words filed in the database; no cut-off is given here.

Columns and labels:
[1] = system: HCT-116; assay: Cytotoxicity against human HCT116 cells after 48 hrs by MTT assay; format: functional, cell-based; settings: HCT-116, 48 h
Method in brief: (§1)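 All three human tumour lines were screened in parallel by MTT colorimetric viability assay, with sorafenib as positive control. Antiproliferative potency was expressed as IC50.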

[2] = system: PC-3; assay: Cytotoxicity against human PC3 cells after 48 hrs by MTT assay; format: functional, cell-based; settings: PC-3, 48 h; method in brief: as §1
[3] = system: MDA-MB-231; assay: Cytotoxicity against human MDA-MB-231 cells after 48 hrs by MTT assay; format: functional, cell-based; settings: MDA-MB-231, 48 h; method in brief: as §1
[4] = system: Aorta; assay: Antiangiogenic activity in Sprague-Dawley rat aortic ring assessed as inhibition of blood vessel formation at 0.1 uM after 6 days by inverted microscopic analysis; format: functional, tissue-based
Method in brief: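 Sprague-Dawley rat aortic segments were embedded in wells coated with growth factor-reduced Matrigel. They were cultured for 6 d with or without compound, and untreated wells served as control. Microvessel sprouting from the segments was scored.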

Compound	IC50 [1] [µM]	IC50 [2] [µM]	IC50 [3] [µM]	inhibition [4]
CNC(=O)c1cc(Oc2cccc(NC(=S)Nc3ccc(Cl)c(C(F)(F)F)c3)c2)ccn1	15.1	16.1	35.7	
O=C(NCc1ccccc1)c1cc(Oc2cccc(NC(=S)Nc3ccc(OC(F)(F)F)cc3)c2)ccn1	7.4	6.8	> 100	
O=C(c1cc(Oc2cccc(NC(=S)Nc3ccc(F)c(F)c3)c2)ccn1)N1CCCC1	52	45.6	> 100	
O=C(NC1CC1)c1cc(Oc2cccc(NC(=S)Nc3ccc(Cl)c(C(F)(F)F)c3)c2)ccn1	9.3	6.8	21.2	
O=C(c1cc(Oc2cccc(NC(=S)Nc3cccc(C(F)(F)F)c3)c2)ccn1)N1CCCC1	19.2	27	35.4	
CC(C)NC(=O)c1cc(Oc2cccc(NC(=S)Nc3ccc(Cl)cc3)c2)ccn1	22.1	21.2	87.5	
O=C(NCc1ccccc1)c1cc(Oc2cccc(NC(=S)Nc3cccc(C(F)(F)F)c3)c2)ccn1	7.5	11	75	
CCNC(=O)c1cc(Oc2cccc(NC(=S)Nc3ccc(Cl)c(C(F)(F)F)c3)c2)ccn1	6.9	8.5	22.1	Active
CNC(=O)c1cc(Oc2cccc(NC(=S)Nc3cccc(C(F)(F)F)c3)c2)ccn1	25.3	24.5	> 100	
CCNC(=O)c1cc(Oc2cccc(NC(=S)Nc3cccc(C(F)(F)F)c3)c2)ccn1	19.4	18.3	53.1	
O=C(c1cc(Oc2cccc(NC(=S)Nc3ccc(Cl)c(C(F)(F)F)c3)c2)ccn1)N1CCCC1	22.4	12.1	40.2	
CNC(=O)c1cc(Oc2cccc(NC(=S)Nc3ccc(Cl)cc3Cl)c2)ccn1	41.2	37.8	> 100	
O=C(NC1CCCCC1)c1cc(Oc2cccc(NC(=S)Nc3cccc(C(F)(F)F)c3)c2)ccn1	8.4	16.8	> 100	
CNC(=O)c1cc(Oc2cccc(NC(=S)Nc3ccc(OC(F)(F)F)cc3)c2)ccn1	33.8	34.7	> 100	
CNC(=O)c1cc(Oc2cccc(NC(=S)Nc3ccc(Cl)cc3)c2)ccn1	39.4	24.1	> 100	
O=C(NCc1ccccc1)c1cc(Oc2cccc(NC(=S)Nc3ccc(Cl)cc3)c2)ccn1	16.5	15.8	> 100	
CC(C)NC(=O)c1cc(Oc2cccc(NC(=S)Nc3ccc(OC(F)(F)F)cc3)c2)ccn1	18.1	11.8	> 100	
O=C(NC1CCCCC1)c1cc(Oc2cccc(NC(=S)Nc3ccc(Cl)c(C(F)(F)F)c3)c2)ccn1	2.8	2.2	34.2	Active
O=C(NC1CC1)c1cc(Oc2cccc(NC(=S)Nc3cccc(C(F)(F)F)c3)c2)ccn1	20.2	22.1	34.8	
CNC(=O)c1cc(Oc2ccc(NC(=O)Nc3ccc(Cl)c(C(F)(F)F)c3)cc2)ccn1 [SORAFENIB]		6.8		Active
CNC(=O)c1cc(Oc2cccc(NC(=S)Nc3ccc(F)c(F)c3)c2)ccn1	30.3	33.1	> 100	
O=C(NC1CCCCC1)c1cc(Oc2cccc(NC(=S)Nc3ccc(F)c(F)c3)c2)ccn1	8.9	8.1	> 100	Active
CCNC(=O)c1cc(Oc2cccc(NC(=S)Nc3ccc(F)c(F)c3)c2)ccn1	30.3	26.3	> 100	
O=C(c1cc(Oc2cccc(NC(=S)Nc3ccc(OC(F)(F)F)cc3)c2)ccn1)N1CCCC1	17.8	34.1	37.8	
